The text below walks through data of ChEMBL document CHEMBL4371075, “α-Amino Diphenyl Phosphonates as Novel Inhibitors of Escherichia coli ClpP Protease” (J Med Chem, 2019).

The structures appear in SMILES notation. Bounds are passed on as bounds.

Sequence of ATP-dependent Clp protease proteolytic subunit (Escherichia coli (strain K12)) (P0A6G7 whole entry): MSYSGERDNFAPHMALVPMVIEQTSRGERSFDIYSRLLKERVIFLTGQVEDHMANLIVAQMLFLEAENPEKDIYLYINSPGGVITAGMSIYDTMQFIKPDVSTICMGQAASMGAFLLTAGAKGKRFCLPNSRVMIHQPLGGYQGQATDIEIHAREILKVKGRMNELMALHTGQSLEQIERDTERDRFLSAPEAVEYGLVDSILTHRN

The assay addresses ATP-dependent Clp protease proteolytic subunit (Escherichia coli (strain K12)) (UniProt P0A6G7). Put plainly: Inhibition of Escherichia coli C-terminal His6-tagged ClpP expressed Escherichia coli SG1146a at 200 uM using Suc-LY-AMC as substrate preincubated for 10 mins followed by substrate addition and measured over 1 hr by fluorescence assay relative to control. Put shortly: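 E. coli ClpP (625 nM) in 100 mM NaCl, 100 mM Hepes pH 7.5, 0.05% Brij 35, preincubated with compound (200 µM final, triplicates) 10 min at 30 °C. Suc-LY-AMC added (75 µM), fluorescence (ex 350/em 435 nm) followed over 1 h at 30 °C. Inhibition relative to 2% DMSO vehicle; Z-LY-CMK (200 µM) positive control; plates valid at Z' > 0.6.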
As for `O=C(NC(Cc1ccccc1)P(=O)(Oc1ccccc1)Oc1ccccc1)OCc1ccccc1` (stereo unspecified), the inhibition (usually the drop in the measured response relative to a control, in per cent) was determined as 7%.

`N=C(N)Nc1ccc(CC(NC(=O)OCCC(F)(F)C(F)(F)C(F)(F)C(F)(F)C(F)(C(F)(F)F)C(F)(F)F)P(=O)(Oc2ccccc2)Oc2ccccc2)cc1` (stereo unspecified) came in with an inhibition of 55%.

Turning to `CN(C)c1ccc(C(NC(=O)OCc2ccccc2)P(=O)(Oc2ccccc2)Oc2ccccc2)cc1NS(C)(=O)=O` (stereo unspecified), the inhibition came out at 46%.

Compound `N=C(N)N1CCC(C(NC(=O)/C=C/c2ccc3c(c2)OCO3)P(=O)(Oc2ccccc2)Oc2ccccc2)CC1` (stereo unspecified) had an inhibition of 4%.

With `CN(C)C(=O)Nc1ccc(CC(NC(=O)OCc2ccccc2)P(=O)(Oc2ccccc2)Oc2ccccc2)cc1` (stereo unspecified), the inhibition came out at 9%.

As for `O=C(NC(Cc1ccc(O)cc1)P(=O)(Oc1ccccc1)Oc1ccccc1)OCc1ccccc1` (stereo unspecified), the inhibition is less than 1%.

`[N-]=[N+]=NCCOCCOC(=O)NC(Cc1ccc(NC(=N)N)cc1)P(=O)(Oc1ccccc1)Oc1ccccc1` (stereo unspecified) had an inhibition of 68%.

Turning to `CN(C)C(=O)Nc1ccc(C(NC(=O)OCc2ccccc2)P(=O)(Oc2ccccc2)Oc2ccccc2)cc1` (stereo unspecified), the inhibition was determined as 22%.

Regarding `N=C(N)NCCCC(NC(=O)OCc1ccccc1)P(=O)(Oc1ccccc1)Oc1ccccc1` (stereo unspecified), the inhibition was 15%.

`NCCOc1ccc(C(NC(=O)OCc2ccccc2)P(=O)(Oc2ccccc2)Oc2ccccc2)cc1` (stereo unspecified): the inhibition was determined as 15%.

Regarding `N=C(N)Nc1ccc(C(NS(=O)(=O)c2ccc(C(F)(F)F)cc2)P(=O)(Oc2ccccc2)Oc2ccccc2)cc1` (stereo unspecified), the inhibition worked out at 27%.

`NCC1CCC(C(NC(=O)OCc2ccccc2)P(=O)(Oc2ccccc2)Oc2ccccc2)CC1` (stereo unspecified) returned an inhibition of 15%.

In turn, `CC(C)C[C@H](NC(=O)OCc1ccccc1)C(=O)N[C@H](C#N)Cc1ccc(O)cc1` displayed an inhibition of 13%.

The compound `N=C(N)N1CCC(C(NC(=O)/C=C/c2ccccc2)P(=O)(Oc2ccccc2)Oc2ccccc2)CC1` (stereo unspecified) had an inhibition of 18%.

In the case of `CN(C)c1ccc(C(NC(=O)OCc2ccccc2)P(=O)(Oc2ccccc2)Oc2ccccc2)c2ccccc12` (stereo unspecified), the inhibition was less than 1%.

In the case of `CC(NC(=O)OCc1ccccc1)P(=O)(Oc1ccccc1)Oc1ccccc1` (stereo unspecified), the inhibition was 3%.

Consider `O=C(NC(c1cccc([N+](=O)[O-])c1)P(=O)(Oc1ccccc1)Oc1ccccc1)OCc1ccccc1` (stereo unspecified), for which the inhibition was found to be 6%.

With `O=C(NC(C1CCNCC1)P(=O)(Oc1ccccc1)Oc1ccccc1)OCc1ccccc1` (stereo unspecified), the inhibition worked out at 30%.

For the compound `O=C(NC(COCc1ccccc1)P(=O)(Oc1ccccc1)Oc1ccccc1)OCc1ccccc1` (stereo unspecified), the inhibition is 4%.

As for `O=C(NC(c1ccc(NC(=O)C(F)(F)F)cc1)P(=O)(Oc1ccccc1)Oc1ccccc1)OCc1ccccc1` (stereo unspecified), the inhibition amounted to 15%.

The compound `O=C(NC(c1ccc2occc2c1)P(=O)(Oc1ccccc1)Oc1ccccc1)OCc1ccccc1` (stereo unspecified) registered an inhibition of 6%.

As to `COC(=O)NC(c1ccc(NC(=O)C(F)(F)F)cc1)P(=O)(Oc1ccccc1)Oc1ccccc1` (stereo unspecified), the inhibition worked out at 64%.

`N=C(N)Nc1ccc(CC(NC(=O)OCc2c(F)c(F)c(F)c(F)c2F)P(=O)(Oc2ccccc2)Oc2ccccc2)cc1` (stereo unspecified): the inhibition came out at 25%.

In the case of `N#C[C@H](Cc1ccc(O)cc1)NC(=O)OCc1ccccc1`, the inhibition was less than 1%.

On to `CC(=O)Nc1ccc(OP(=O)(Oc2ccc(NC(C)=O)cc2)C(Cc2ccccc2)NC(=O)OCc2ccccc2)cc1` (stereo unspecified), for which the inhibition worked out at 9%.

`O=C(NC(Cc1ccc2ccccc2c1)P(=O)(Oc1ccccc1)Oc1ccccc1)OCc1ccccc1` (stereo unspecified): the inhibition is less than 1%.

`COC(=O)NC(Cc1ccc(C(F)(F)F)cc1)P(=O)(Oc1ccc(NC(C)=O)cc1)Oc1ccc(NC(C)=O)cc1` (stereo unspecified) came in with an inhibition of 20%.

`Nc1ccc2cc(C(NC(=O)OCc3ccccc3)P(=O)(Oc3ccccc3)Oc3ccccc3)ccc2c1` (stereo unspecified) displayed an inhibition of less than 1%.

`Nc1ccc(C(NC(=O)OCCCC(F)(F)F)P(=O)(Oc2ccccc2)Oc2ccccc2)cc1` (stereo unspecified) had an inhibition of less than 1%.

On to `NCCOC(=O)NC(c1ccc(NC(=O)C(F)(F)F)cc1)P(=O)(Oc1ccccc1)Oc1ccccc1` (stereo unspecified), for which the inhibition was 73%.

`COc1ccc(CC(=O)NC(C2CCN(C(=N)N)CC2)P(=O)(Oc2ccccc2)Oc2ccccc2)cc1` (stereo unspecified) came in with an inhibition of 13%.

`N#Cc1cccc(C(NC(=O)OCc2ccccc2)P(=O)(Oc2ccccc2)Oc2ccccc2)c1` (stereo unspecified) returned an inhibition of 15%.

In the case of `N=C(N)c1ccc(C(NC(=O)OCc2ccccc2)P(=O)(Oc2ccccc2)Oc2ccccc2)cc1` (stereo unspecified), the inhibition is 30%.

For `O=C(NC(c1ccc2c(c1)OCO2)P(=O)(Oc1ccccc1)Oc1ccccc1)OCc1ccccc1` (stereo unspecified), the inhibition amounted to 6%.

In turn, `O=C(NC(c1cccnc1)P(=O)(Oc1ccccc1)Oc1ccccc1)OCc1ccccc1` (stereo unspecified) showed an inhibition of 27%.

Take `N=C(N)N1CCC(C(NS(=O)(=O)CCOc2ccccc2)P(=O)(Oc2ccccc2)Oc2ccccc2)CC1` (stereo unspecified): the inhibition amounted to 27%.

In turn, `COC(=O)NC(Cc1cccc(C(F)(F)F)c1)P(=O)(Oc1ccccc1)Oc1ccccc1` (stereo unspecified) registered an inhibition of 4%.

`N=C(N)N1CCC(C(NC(=O)c2cccnc2)P(=O)(Oc2ccccc2)Oc2ccccc2)CC1` (stereo unspecified) displayed an inhibition of 13%.

The compound `N=C(N)Nc1ccc(C(NC(=O)OCc2ccccc2)P(=O)(Oc2ccccc2)Oc2ccccc2)cc1` (stereo unspecified) yielded an inhibition of 29%.

Consider `CC(=O)Nc1ccc(C(NC(=O)OCc2ccccc2)P(=O)(Oc2ccccc2)Oc2ccccc2)cc1` (stereo unspecified), for which the inhibition came to 8%.

`O=C(NC(Cc1cccc(O)c1)P(=O)(Oc1ccccc1)Oc1ccccc1)OCc1ccccc1` (stereo unspecified) displayed an inhibition of 3%.

In turn, `O=C(NC(CCc1ccccc1)P(=O)(Oc1ccccc1)Oc1ccccc1)OCc1ccccc1` (stereo unspecified) gave an inhibition of less than 1%.

`CC(=O)Nc1ccc(OP(=O)(Oc2ccc(NC(C)=O)cc2)C(Cc2ccc(C(F)(F)F)cc2)NC(=O)OCc2ccccc2)cc1` (stereo unspecified) had an inhibition of 1%.

Regarding `COC(=O)NC(c1cccc(N)c1)P(=O)(Oc1ccc(NC(C)=O)cc1)Oc1ccc(NC(C)=O)cc1` (stereo unspecified), the inhibition was 12%.

`O=C(NC(CC1CCNCC1)P(=O)(Oc1ccccc1)Oc1ccccc1)OCc1ccccc1` (stereo unspecified) showed an inhibition of 16%.

Regarding `O=C(NC(c1ccc2cc(O)ccc2c1)P(=O)(Oc1ccccc1)Oc1ccccc1)OCc1ccccc1` (stereo unspecified), the inhibition was less than 1%.

Compound `O=C(NC(c1ccc([N+](=O)[O-])cc1)P(=O)(Oc1ccccc1)Oc1ccccc1)OCc1ccccc1` (stereo unspecified) had an inhibition of 71%.

In the case of `N=C(N)N1CC(C(Nc2ncccn2)P(=O)(Oc2ccccc2)Oc2ccccc2)C1` (stereo unspecified), the inhibition is 12%.

In turn, `CS(=O)(=O)Nc1ccc(CCC(NC(=O)OCc2ccccc2)P(=O)(Oc2ccccc2)Oc2ccccc2)cc1` (stereo unspecified) registered an inhibition of 10%.

`COP(=O)(Oc1ccccc1)C(Cc1ccc(O)cc1)NC(=O)OCc1ccccc1` (stereo unspecified): the inhibition is 14%.

Consider `N=C(NO)c1cccc(C(Nc2ncccn2)P(=O)(Oc2ccccc2)Oc2ccccc2)c1` (stereo unspecified), for which the inhibition amounted to 23%.

Regarding `N#Cc1cc(C(NC(=O)OCc2ccccc2)P(=O)(Oc2ccccc2)Oc2ccccc2)ccc1N1CCNCC1` (stereo unspecified), the inhibition is 10%.

As to `C#CCOCCOCCOC(=O)NC(c1ccc(N2CCNCC2)cc1)P(=O)(Oc1ccccc1)Oc1ccccc1` (stereo unspecified), the inhibition worked out at 25%.

Turning to `COC(=O)NC(c1cccc(C(=N)N)c1)P(=O)(Oc1ccccc1)Oc1ccccc1` (stereo unspecified), the inhibition is 30%.

`COc1ccc(CC(NC(=O)OCc2ccccc2)P(=O)(Oc2ccccc2)Oc2ccccc2)cc1` (stereo unspecified) showed an inhibition of 6%.

`Nc1ccc(C(NC(=O)OCc2c(F)c(F)c(F)c(F)c2F)P(=O)(Oc2ccccc2)Oc2ccccc2)cc1` (stereo unspecified) had an inhibition of 28%.
